Laboratory results from ChEMBL document CHEMBL1141063, “Ligands with dual vitamin D3-agonistic and androgen-antagonistic activities” (Bioorg Med Chem Lett, 2005).

How the values were obtained:
[1] = target: T1, Vitamin D3 receptor (Homo sapiens) (UniProt P11473); assay: Vitamin D3 agonistic activity as effective dose for HL-60 monocytic cell differentiation; format: functional, cell-based
T1 sequence (whole entry): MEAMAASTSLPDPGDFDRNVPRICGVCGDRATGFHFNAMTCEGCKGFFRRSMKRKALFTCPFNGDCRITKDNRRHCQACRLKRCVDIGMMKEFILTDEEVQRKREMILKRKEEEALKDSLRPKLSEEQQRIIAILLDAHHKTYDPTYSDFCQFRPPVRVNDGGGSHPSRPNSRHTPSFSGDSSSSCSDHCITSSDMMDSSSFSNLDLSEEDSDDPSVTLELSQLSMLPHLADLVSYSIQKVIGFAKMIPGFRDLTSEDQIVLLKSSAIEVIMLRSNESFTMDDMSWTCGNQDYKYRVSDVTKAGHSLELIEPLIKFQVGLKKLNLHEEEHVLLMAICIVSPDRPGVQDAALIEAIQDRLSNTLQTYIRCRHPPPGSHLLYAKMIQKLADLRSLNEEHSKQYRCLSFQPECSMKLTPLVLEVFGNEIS
In short: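 HL-60 cells held in RPMI 1640 with or without test compound for three days. Cells were then mixed 1:1 (v/v) with PBS containing 0.2% NBT and 20 nM TPA and kept 20 min at 37 °C. NBT-positive cells were counted among 200–300 cells to give the ED50. Differentiation was also checked by Wright–Giemsa morphology.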

[2] = Activity ratio of effective dose against vitamin D3 and inhibitory activity against androgen antagonistic activity; format: functional
In short: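 Ratio of ED50 for HL-60 differentiation to IC50 for SC-3 growth inhibition. HL-60: cells in RPMI 1640 with or without compound for three days, then NBT 0.2% plus TPA 20 nM in PBS (1:1) for 20 min at 37 °C; NBT-positive cells counted among 200–300. SC-3: cells in MEM, 10% FBS, 10 nM testosterone with or without compound, three days, 37 °C, 5% CO2.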

[3] = target: T2, Androgen receptor (Homo sapiens, UniProt P10275); assay: Binding affinity to androgen receptor by incubation with GST-hARLBD and [3H]testosterone
T2 sequence (P10275 whole entry): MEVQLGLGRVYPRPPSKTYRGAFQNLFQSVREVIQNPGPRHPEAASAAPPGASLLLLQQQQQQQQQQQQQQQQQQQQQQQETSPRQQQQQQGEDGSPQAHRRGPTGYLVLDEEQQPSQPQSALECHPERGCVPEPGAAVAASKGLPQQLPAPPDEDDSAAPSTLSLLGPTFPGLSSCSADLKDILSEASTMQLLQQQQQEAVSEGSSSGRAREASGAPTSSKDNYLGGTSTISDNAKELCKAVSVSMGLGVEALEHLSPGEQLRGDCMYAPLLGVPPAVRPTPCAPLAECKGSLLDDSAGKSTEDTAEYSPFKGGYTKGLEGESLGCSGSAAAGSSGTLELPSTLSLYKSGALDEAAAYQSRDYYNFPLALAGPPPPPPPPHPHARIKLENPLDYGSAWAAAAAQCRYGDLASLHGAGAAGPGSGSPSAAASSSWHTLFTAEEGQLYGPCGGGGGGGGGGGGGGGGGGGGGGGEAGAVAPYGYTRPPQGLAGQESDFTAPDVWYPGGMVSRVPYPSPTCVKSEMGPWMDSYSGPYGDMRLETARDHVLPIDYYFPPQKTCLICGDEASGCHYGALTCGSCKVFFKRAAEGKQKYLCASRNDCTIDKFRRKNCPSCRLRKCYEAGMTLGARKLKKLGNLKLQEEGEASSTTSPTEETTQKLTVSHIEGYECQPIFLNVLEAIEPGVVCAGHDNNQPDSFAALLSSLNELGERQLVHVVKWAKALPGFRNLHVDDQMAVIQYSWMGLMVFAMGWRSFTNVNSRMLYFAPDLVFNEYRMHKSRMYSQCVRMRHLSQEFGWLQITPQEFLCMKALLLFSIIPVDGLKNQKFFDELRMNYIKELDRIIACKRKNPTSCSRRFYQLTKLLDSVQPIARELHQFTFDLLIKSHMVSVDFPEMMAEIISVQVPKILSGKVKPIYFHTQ

ED50 [1] [nM]	Ki [3] [nM]	SMILES	Ratio [2]
44		CCC(CC)(c1ccc(OCC(O)CO)c(C)c1)c1ccc(OCC(O)C(C)(C)C)c(C)c1 (centres undefined)	2.31
52	1510	CCC(CC)(c1ccc(NCC(O)CO)c(C)c1)c1ccc(OCC(O)C(C)(C)C)c(C)c1 (centres undefined)	5.78
410		CCC(CC)(c1ccc(OCC(=O)C(C)(C)C)c(C)c1)c1ccc(OCC(=O)C(C)(C)C)c(C)c1	0.22
110	1170	CCC(CC)(c1ccc(NCC(O)CO)c(C)c1)c1ccc(OCC(=O)C(C)(C)C)c(C)c1 (centres undefined)	14.5
1200		CCC(CC)(c1ccc(NCC(O)C(C)(C)C)c(C)c1)c1ccc(NCC(O)C(C)(C)C)c(C)c1 (centres undefined)	1.2
370	2900	CCC(CC)(c1ccc(NCCC(C)(C)O)c(C)c1)c1ccc(OCC(=O)C(C)(C)C)c(C)c1	0.45

The next lines start with the molecule.

SMILES	ED50 [1] [nM]	Ki [3] [nM]	Ratio [2]
CCC(CC)(c1ccc(O)c(C)c1)c1ccc(NCC(=O)C(C)(C)C)c(C)c1	1500		0.43
CCC(CC)(c1ccc(NCCC(C)(C)O)c(C)c1)c1ccc(NCCC(C)(C)O)c(C)c1	900	3380	0.13
CCC(CC)(c1ccc(NCC(=O)C(C)(C)C)c(C)c1)c1ccc(NCC(=O)C(C)(C)C)c(C)c1	450		0.45
CCC(CC)(c1ccc(NCC(=O)C(C)(C)C)c(C)c1)c1ccc(OCC(=O)C(C)(C)C)c(C)c1	450		0.38
